Data on 16 compounds can be found in ChEMBL document CHEMBL1629578, “Structure-activity relationships of antimicrobial and lipoteichoic acid-sequestering properties in polyamine sulfonamides” (Antimicrob Agents Chemother, 2009).

Activity calls are given as the source filed them. The calls are words filed in the database; no cut-off is given here.

The test system of data set [1] is HEK293. The data set is described as follows: (§1) Sequestering activity against saccharomyces cerevisiae lipoteichoic acid assessed as inhibition of TLR2-mediated NF-kappaB induction in HEK293 cells stably transfected TLR2/MD2/CD14/alkaline phosphatase by reporter gene assay. Type of data set: cell-based. The settings on record: Staphylococcus aureus, in the assay text read “Staphylococcus aureus” for “Saccharomyces cerevisiae”. In a few lines:
(§2)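 HEK-Blue-2 reporter cells (TLR2, MD2, CD14, NF-κB/AP-1-driven secreted alkaline phosphatase) were grown to confluence, then stimulated with LTA purified from S. aureus (n-butanol extraction, delipidated, enzymatically deproteinated) plus graded compound concentrations. sAP was read with a chromogen at 620 nm. Dilutions were run in quadruplicate and experiments repeated three times.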
On the technique in general: A reporter such as luciferase makes a cellular process visible.

The test system of data set [2] is HEK293. The data set is described as follows: Sequestering activity against lipoteichoic acid assessed as inhibition of TLR2-mediated NF-kappaB induction in HEK293 cells stably transfected TLR2/MD2/CD14/alkaline phosphatase by reporter gene assay.
The subject of data set [3] is HEK293. Kind of data set: Neutralizing activity lipopolysaccharide assessed as inhibition of TLR4-mediated NF-kappaB translocation in HEK293 cells stably transfected TLR4/MD2/CD14/alkaline phosphatase by reporter gene assay. The format is cell-based. In a few lines:
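HEK-Blue-4 cells (TLR4, MD2, CD14, NF-κB/AP-1-inducible secreted alkaline phosphatase) were grown to confluence and stimulated with E. coli O111:B4 LPS plus graded compound concentrations. Alkaline phosphatase was read with a chromogen at 620 nm. Each dilution was run in quadruplicate and experiments repeated three times.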

Data set [4] concerns HEK293. The data set is described as follows: Sequestration activity Saccharomyces cerevisiae lipoteichoic acid assessed as inhibition of TLR2-mediated NF-kappaB translocation in HEK293 cells stably transfected TLR2/MD2/CD14/alkaline phosphatase by reporter gene assay. The conditions noted are these: Staphylococcus aureus, in the assay text read “Staphylococcus aureus” for “Saccharomyces cerevisiae”. Type of data set: cell-based. The method, boiled down:
as §2

For data set [5], the system named is HEK293. Kind of data set: Neutralizing activity against saccharomyces cerevisiae lipoteichoic acid assessed as inhibition of TLR2-mediated NF-kappaB induction in HEK293 cells stably transfected TLR2/MD2/CD14/alkaline phosphatase by reporter gene assay. Type of data set: cell-based. The settings on record: Staphylococcus aureus, in the assay text read “Staphylococcus aureus” for “Saccharomyces cerevisiae”. The method, boiled down:
as §2

Data set [6] in a line: Aqueous solubility of the compound. Type of data set: physicochemical. The conditions noted are these: buffer.
The nature of data set [7]: as §1. The format is cell-based. The settings on record: Staphylococcus aureus, in the assay text read “Staphylococcus aureus” for “saccharomyces cerevisiae”. In a few lines: as §2
In another data set the test system is Staphylococcus aureus. The data set is described as follows: Antimicrobial activity against Staphylococcus aureus ATCC 13709 at 37 degC by broth microdilution method. Type of data set: functional, organism-based. In a few lines:
(§3)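 Broth microdilution in non-cation-supplemented Mueller-Hinton broth. Mid-log cultures were adjusted to OD600 0.5, diluted 10-fold and added to equal volumes of 2-fold serially diluted compound. Plates were incubated overnight at 37°C and read at 600 nm. MIC was the lowest concentration giving complete growth inhibition. Triplicate points from a representative experiment.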
On the technique in general: Broth dilution looks for growth in wells or tubes with falling amounts of substance.

The next data set has as its system Escherichia coli. Kind of data set: Antimicrobial activity against Escherichia coli ATCC 9637 at 37 degC by broth microdilution method. The format is functional, organism-based. The method, boiled down:
as §3

Regarding POLYMYXIN B, in the data set with HEK293 [1], the result was Active.

In the case of `CCCCCCCCS(=O)(=O)NCCCNCCCNCCCCNCCCN`, the inhibition entry in the data set on HEK293 [2], with HEK293 [3] and in the data set with HEK293 [4] was “Active” in each case.

Take `CCCCCCCCCCS(=O)(=O)NCCCNCCCNCCCCNCCCN`: the inhibition entry in the data set on HEK293 [2], in the data set with HEK293 [3] and in the data set on HEK293 [4] was “Active” in each case.

The term EC50 denotes the concentration needed to bring the measured effect to its halfway point. As for `CCCCCCCCCCCCCCCCS(=O)(=O)NCCCNCCCNCCCCCCNCCCNCCCNS(=O)(=O)CCCCCCCCCCCCCCCC.Cl`, in the data set on HEK293 [5], the inhibition entry was “inactive”. Also, the solubility result in data set [6] is reported as “Insoluble”. In addition, the 50% effective concentration (EC50) in [7] was 60 µM. In addition, the outcome in the data set with Staphylococcus aureus was Active.

Turning to `CCCCCCCCCCCCS(=O)(=O)NCCCNCCCNCCCCCCNCCCNCCCNS(=O)(=O)CCCCCCCCCCCC.Cl`, in the data set on HEK293 [5], the inhibition result is “inactive”. In addition, the solubility result in data set [6] is given as “Insoluble”. In addition, the EC50 in [7] worked out at 60 µM. Further, the result in the data set with Staphylococcus aureus was Active.

On to `CCCCCCCCCCCCS(=O)(=O)NCCCNCCCNCCCCNCCCN`, for which the inhibition result with HEK293 [2], in the data set with HEK293 [3] and with HEK293 [4] was “Active” in each case. Further, the result in the data set on Escherichia coli was Active.

As to `CCCCCCCCCCCCCCCCS(=O)(=O)NCCCNCCCCNCCCN`, the inhibition entry with HEK293 [2], in the data set with HEK293 [3] and with HEK293 [4] was “Active” each time. Moreover, in [7], the EC50 stood at 1 µM.

Take `CCCCCCCCCCS(=O)(=O)NCCCNCCCNCCCCCCNCCCNCCCNS(=O)(=O)CCCCCCCCCC.Cl`: in the data set on HEK293 [5], the inhibition result was “inactive”. Further, the solubility result in data set [6] is given as “Insoluble”. In addition, in [7], the EC50 was 60 µM. In addition, the result in the data set with Staphylococcus aureus was Active. In the data set with Escherichia coli, the result was inactive.

Take `CCCCCCCCCCCCCCCCCCS(=O)(=O)NCCCNCCCNCCCCCCNCCCNCCCNS(=O)(=O)CCCCCCCCCCCCCCCCCC.Cl`: in the data set with HEK293 [5], the inhibition result is “inactive”. The solubility entry in data set [6] is given as “Insoluble”. Moreover, in data set [7], the EC50 came to 60 µM. For the same compound, in the data set with Staphylococcus aureus, the result was Active.

For `CCCCCCCCCCS(=O)(=O)NCCCNCCCCNCCCN`, the inhibition entry in the data set on HEK293 [2], in the data set on HEK293 [3] and in the data set with HEK293 [4] was “Active” each time.

On to `CCCCCCCCCCCCS(=O)(=O)NCCCNCCCCNCCCN`, for which the inhibition result with HEK293 [2], in the data set on HEK293 [3] and in the data set on HEK293 [4] was “Active” in each case.

Turning to `CCCCCCCCS(=O)(=O)NCCCNCCCCNCCCN`, the inhibition entry in the data set with HEK293 [2], in the data set on HEK293 [3] and in the data set on HEK293 [4] was “Active” each time.

Regarding `CCCCCCCCCCCCCCCCCCS(=O)(=O)NCCCNCCCNCCCCNCCCN`, the inhibition result with HEK293 [2], in the data set on HEK293 [3] and in the data set with HEK293 [4] was “Active” each time.

Regarding `CCCCCCCCS(=O)(=O)NCCCNCCCNCCCCCCNCCCNCCCNS(=O)(=O)CCCCCCCC.Cl`, in the data set on HEK293 [5], the inhibition entry is “inactive”. For the same compound, in data set [6], the solubility result is “Insoluble”. The EC50 in [7] stood at 60 µM. In addition, the outcome in the data set on Staphylococcus aureus was Active. The result in the data set with Escherichia coli was inactive.

As to `CCCCCCCCCCCCCCCCS(=O)(=O)NCCCNCCCNCCCCNCCCN`, the inhibition result in the data set on HEK293 [2], with HEK293 [3] and in the data set on HEK293 [4] was “Active” in each case. Moreover, the EC50 in data set [7] was 1 µM. In the data set with Escherichia coli, the outcome was Active.

On to `CCCCCCCCCCCCCCCCCCS(=O)(=O)NCCCNCCCCNCCCN`, for which the inhibition entry with HEK293 [2], in the data set with HEK293 [3] and with HEK293 [4] was “Active” in each case.
